T cell HTS = T cell immune modulators affecting CD8 T cell-vesicle binding; response (vesicle binding), % at 7 µM; 2C CD8+ T cell-vesicle binding, flow cytometry; stronger effect = lower value; hit rate 0.068% among 330,000; AID 2052;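 active means response, share of CD8 T cells binding vesicles, and their 90th percentile fluorescence all below set limits, cut at about 80% in these data, passing the limit was not always enough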;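 further: values below 100% mean blocked vesicle binding to the CD8+ T cells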
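Read-out – percent CD8+ FL2 mean versus row control · System – murine 2C transgenic CD8+ T lymphocytes · Times – 1.5 h cell–vesicle binding at 37 °C, then 20 min icy labelling · Control set – naked vesicles low, QL9 vesicles with vehicle high · Detection – cytometric PE anti-B7-1 and Alexa647 anti-CD8 signals after 1% paraformaldehyde fixation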
SKN-1 block = inhibitors of C. elegans SKN-1; C. elegans VP596 Pgst-4::GFP/RFP ratio, acrylamide-induced, 24 h; inhibition, % at 21.8 µM; hit rate 0.49% among 360,000; AID 624304;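 active means interference check ratio from 0.5 to 1.5 plus GFP to RFP signal ratio inhibition reaching or exceeding a fixed threshold, cut at about 30% in these data, passing the limit was not always enough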
Rce1 inh = inhibitors of yeast Ras-converting enzyme | hit rate 0.27% among 290,000 | AID 2563 | calls only | yeast membranes, quenched prenylated peptide cleavage fluorescence | Q03530;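 active means fall in fluorescence gain of 50% or more versus controls, with final raw signal at or below 3038400; inconclusive means same 50% fall but final raw signal above 3038400; inactive means fall in fluorescence gain under 50%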;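 further: plate controls were neutral control wells for no effect and wells lacking membranes for full effect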
Myeloid diff MLP = myeloid differentiation induction. ER-HoxA9 myeloid progenitors, lysozyme-GFP differentiation, flow cytometry. calls only at 10 µM. hit rate 1% among 360,000. AID 624256;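 active means normalized GFP-positive differentiation at or above the plate's own cutoff, the solvent-only control mean plus 3 SD; inconclusive means no clear call, values can overlap the other calls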;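 further: cells exposed to compound for four days before flow analysis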
GRK2 aptamer HTS = blocks RNA aptamer binding to human GRK2 | P25098 | bead flow cytometry, FAM-aptamer displacement from GRK2 | inhibition of aptamer binding, % at 10 µM | hit rate 0.59% among 330,000 | AID 488847;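 active means inhibition of aptamer binding above 40%, roughly 3 SD of noise, on plates passing a quality check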;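 further: median bead fluorescence of bound FAM aptamer so fluorescent compounds give negative values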
Rin1 Abl inh = human Rin1-Abl interaction inhibition; P00519+Q13671; TR-FRET Rin1/Abl binding, biochemical; inhibition, % at 7.35 µM; hit rate 0.4% among 360,000; in the data active means inhibition above about 5%, passing the limit was not always enough
* hit, by the source's call; i = inactive; ? = inconclusive; · = not tested or not shown; + = active, no number. A selection: hits, their analogues and other compounds. The true share with any hit is near 2.6%.

SMILES	T cell HTS	SKN-1 block	Rce1 inh	Myeloid diff MLP	GRK2 aptamer HTS	Rin1 Abl inh
CC(C)c1cc(CN2CCN(C3CCCC3)C(CCO)C2)[nH]n1 (centres undefined)	332.0	5.3	i	i	0.0	0.6
O=C(NNC(=S)NCC1CCCO1)c1cccc(S(=O)(=O)N2CCOCC2)c1 (centres undefined)	323.8	9.0	i	i	0.0	1.6
COc1ccccc1-c1coc2c(CN3CCOCC3)c(O)ccc2c1=O	204.9	6.8	+	i	0.0	-2.4
CC(C)(C)NC(=S)N/N=C\c1ccc(-c2ccc([N+](=O)[O-])cc2)o1	319.7	9.7	i	+	3.0	1.6
O=C(C1=COCCO1)N(Cc1nnc(-c2ccc(Cl)cc2)o1)C1CC1	279.0	5.6	i	i	0.0	-2.5
COc1cccc(/C=C2\SC(=S)N(CCCC(=O)N3CCCCC3CCO)C2=O)c1 (centres undefined)	221.4	-0.6	i	?	3.0	-4.3
Cc1ccc(-c2cc3onc(-c4ccccc4)c3c(=O)n2C)cc1	441.2	2.1	·	i	0.0	1.7
CN(C)c1ccc(/C=C2\SC(=S)N(Nc3ncc(C(F)(F)F)cc3Cl)C2=O)cc1	595.4	61.7	i	+	0.0	2.1
CC1CC(C)CN(S(=O)(=O)c2ccc(C(=O)N3CCCC3)cc2)C1 (centres undefined)	284.4	-5.2	i	+	0.0	1.9
CSc1ccc(Cl)c(C(=O)OCC(=O)NCc2ccco2)c1	679.3	0.7	i	i	6.0	1.2
O=c1[nH]cccc1-c1nc2ccccc2n1Cc1cccc(Cl)c1	420.3	-3.1	+	i	0.0	1.1
Cc1ccc(C(=O)N2CCC(n3nccc3NC(=O)C3CCOC3)CC2)cc1 (centres undefined)	292.6	-16.8	i	i	6.0	0.9
O=C(CC(Nc1ccc(F)cc1)c1ccccc1)c1ccccc1 (centres undefined)	173.0	7.7	+	i	0.0	0.9
O=C(NCc1ccccc1Cl)[C@@H]1CCCN1S(=O)(=O)c1ccc(Cl)cc1	274.8	5.7	·	i	0.0	1.1
Cc1cccc(-c2noc(CNC(=O)c3ccoc3C)n2)c1	435.0	-1.5	i	+	4.0	-1.9
CC(=O)c1ccc(NC(=O)NCc2ccc(F)cc2)cc1	324.8	-3.5	i	i	0.0	1.9
O=C1CC(c2ccccc2)CC(=O)C1CS(=O)(=O)c1ccccc1 (centres undefined)	376.2	10.8	i	i	0.0	1.7
CN(c1ccc(F)cc1)S(=O)(=O)c1ccc(Cl)c(C(=O)NCc2ccco2)c1	643.7	10.7	·	+	1.0	-0.4
O=C(COc1cc(Cl)c(Cl)cc1Cl)NCCN1CCOCC1	252.2	15.2	i	+	0.0	-0.1
OCCCNc1ncnc2sc(-c3ccccc3)cc12	385.4	1.3	+	i	0.0	-3.6
O=C(O)Cc1sc(NCCc2ccccc2)nc1-c1ccc(F)cc1	i	17.3	i	+	0.0	2.6
NC(Cc1ccc(C(F)(F)F)cc1)c1csc(NC(=O)Nc2ccccc2Oc2ccccc2)n1 (centres undefined)	·	16.8	·	+	·	3.4
COC(=O)C1=CNC=C(C(=O)OC)C1c1cccc2ccccc12	294.6	29.6	+	i	1.0	1.8
CN(C)/C(=N\S(=O)(=O)c1ccc(Cl)cc1)c1ccc(F)cc1	154.9	8.8	i	i	1.0	1.9
O=C(COc1ccccc1)NC1CCCN(Cc2ccccc2F)C1 (centres undefined)	376.6	0.8	i	i	0.0	2.5
SMILES	T cell HTS	SKN-1 block	Rce1 inh	Myeloid diff MLP	GRK2 aptamer HTS	Rin1 Abl inh
NNc1nc2c(-c3cccc(C(F)(F)F)c3)nnn2c2ccccc12	219.5	-0.8	i	+	0.0	1.6
C/C(=N\NC(=O)c1ccncc1)c1ccc(N2CCOCC2)cc1	496.1	-25.0	·	i	0.0	-2.6
COC(=O)[C@@]12C[C@@H](CC(=O)NCCc3ccccc3OC)C(=O)N(Cc3ccco3)C1=CCC(C)(C)C2	·	-7.5	·	i	·	·
O=S(=O)(c1ccc(NC(=S)Nc2ccc(OC(F)F)cc2)cc1)N1CCOCC1	218.0	-13.5	i	+	0.0	1.2
COc1ccc2oc(C(=O)N(C)Cc3ccc4c(c3)OCCO4)c(C)c2c1	225.1	-5.6	i	i	0.0	-3.1
Cc1ccc(NC(=O)COC(=O)CCC(=O)c2cccs2)c(C)c1	324.9	-12.8	i	+	0.0	3.1

Screening data as filed in PubChem.
